# Measured values as given in ChEMBL document CHEMBL1914360, “Synthesis and anticancer activity of 5'-chloromethylphosphonates of 3'-azido-3'-deoxythymidine (AZT)” (Bioorg Med Chem, 2011).
# Test system: KB
# Experiment: Cytotoxicity against human KB cells assessed as cell survival after 72 hrs by sulforhodamine B colorimetric assay
# Assay type: functional, cell-based
# Conditions: not given
# In short: (§1)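 SRB protein-stain assay: KB cells grown in RPMI 1640 and MCF-7 in DMEM, each with 10% FBS, 1% L-glutamine and 1% penicillin/streptomycin, at 37 °C. About 10,000 cells per well were left 24 h, then exposed 72 h to six concentrations ([…]), with DMSO ≤0.1%. Cells were TCA-fixed 1 h at 4 °C and stained 30 min at RT. OD was read at 490 nm, survival taken as % of untreated control, and each experiment run three times.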
row,SMILES,IC50
1,CNP(=O)(CCl)OC[C@H]1O[C@@H](n2cc(C)c(=O)[nH]c2=O)C[C@@H]1N=[N+]=[N-] (some centres not stated),52 µg/mL
2,CCNP(=O)(CCl)OC[C@H]1O[C@@H](n2cc(C)c(=O)[nH]c2=O)C[C@@H]1N=[N+]=[N-] (some centres not stated),> 100 µg/mL
3,CCCNP(=O)(CCl)OC[C@H]1O[C@@H](n2cc(C)c(=O)[nH]c2=O)C[C@@H]1N=[N+]=[N-] (some centres not stated),5.8 µg/mL
4,CCCCNP(=O)(CCl)OC[C@H]1O[C@@H](n2cc(C)c(=O)[nH]c2=O)C[C@@H]1N=[N+]=[N-] (some centres not stated),77 µg/mL
5,Cc1cn([C@H]2C[C@H](N=[N+]=[N-])[C@@H](COP(=O)(CCl)NC(C)C)O2)c(=O)[nH]c1=O (some centres not stated),12.1 µg/mL
6,C=CCNP(=O)(CCl)OC[C@H]1O[C@@H](n2cc(C)c(=O)[nH]c2=O)C[C@@H]1N=[N+]=[N-] (some centres not stated),47 µg/mL
7,Cc1cn([C@H]2C[C@H](N=[N+]=[N-])[C@@H](COP(=O)(CCl)NCCc3ccccc3)O2)c(=O)[nH]c1=O (some centres not stated),> 100 µg/mL
8,Cc1cn([C@H]2C[C@H](N=[N+]=[N-])[C@@H](COP(=O)(CCl)NCCc3c[nH]c4ccccc34)O2)c(=O)[nH]c1=O (some centres not stated),80 µg/mL
9,Cc1cn([C@H]2C[C@H](N=[N+]=[N-])[C@@H](COP(=O)(CCl)N(C)C)O2)c(=O)[nH]c1=O (some centres not stated),65 µg/mL
10,CCN(CC)P(=O)(CCl)OC[C@H]1O[C@@H](n2cc(C)c(=O)[nH]c2=O)C[C@@H]1N=[N+]=[N-] (some centres not stated),85 µg/mL
11,Nc1ccn([C@@H]2O[C@H](CO)[C@@H](O)[C@@H]2O)c(=O)n1 [CYTARABINE],0.99 µg/mL
12,Cc1cn([C@H]2C[C@H](N=[N+]=[N-])[C@@H](CO)O2)c(=O)[nH]c1=O [ZIDOVUDINE],3.12 µg/mL

# Test system: MCF7
# Experiment: Cytotoxicity against human MCF7 cells assessed as cell survival after 72 hrs by sulforhodamine B colorimetric assay
# Assay type: functional, cell-based
# Conditions: MCF7, 72 h
# In short: as §1
row,SMILES,IC50
1,CNP(=O)(CCl)OC[C@H]1O[C@@H](n2cc(C)c(=O)[nH]c2=O)C[C@@H]1N=[N+]=[N-] (some centres not stated),63.2 µg/mL
2,CCNP(=O)(CCl)OC[C@H]1O[C@@H](n2cc(C)c(=O)[nH]c2=O)C[C@@H]1N=[N+]=[N-] (some centres not stated),> 100 µg/mL
3,CCCNP(=O)(CCl)OC[C@H]1O[C@@H](n2cc(C)c(=O)[nH]c2=O)C[C@@H]1N=[N+]=[N-] (some centres not stated),3.7 µg/mL
4,CCCCNP(=O)(CCl)OC[C@H]1O[C@@H](n2cc(C)c(=O)[nH]c2=O)C[C@@H]1N=[N+]=[N-] (some centres not stated),82 µg/mL
5,Cc1cn([C@H]2C[C@H](N=[N+]=[N-])[C@@H](COP(=O)(CCl)NC(C)C)O2)c(=O)[nH]c1=O (some centres not stated),12.8 µg/mL
6,C=CCNP(=O)(CCl)OC[C@H]1O[C@@H](n2cc(C)c(=O)[nH]c2=O)C[C@@H]1N=[N+]=[N-] (some centres not stated),34 µg/mL
7,Cc1cn([C@H]2C[C@H](N=[N+]=[N-])[C@@H](COP(=O)(CCl)NCCc3ccccc3)O2)c(=O)[nH]c1=O (some centres not stated),> 100 µg/mL
8,Cc1cn([C@H]2C[C@H](N=[N+]=[N-])[C@@H](COP(=O)(CCl)NCCc3c[nH]c4ccccc34)O2)c(=O)[nH]c1=O (some centres not stated),> 100 µg/mL
9,Cc1cn([C@H]2C[C@H](N=[N+]=[N-])[C@@H](COP(=O)(CCl)N(C)C)O2)c(=O)[nH]c1=O (some centres not stated),22.8 µg/mL
10,CCN(CC)P(=O)(CCl)OC[C@H]1O[C@@H](n2cc(C)c(=O)[nH]c2=O)C[C@@H]1N=[N+]=[N-] (some centres not stated),67 µg/mL
11,Nc1ccn([C@@H]2O[C@H](CO)[C@@H](O)[C@@H]2O)c(=O)n1 [CYTARABINE],0.93 µg/mL
12,Cc1cn([C@H]2C[C@H](N=[N+]=[N-])[C@@H](CO)O2)c(=O)[nH]c1=O [ZIDOVUDINE],2.6 µg/mL

# Test system: Caco-2
# Experiment: Cytotoxicity against human Caco2 cells at 100 uM
# Assay type: cell-based
# Conditions: caco-2, 100 µM
# In short: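 Caco-2 monolayers were exposed for 2 h to compound at 100 µM in transport medium (HBSS with 10 mM HEPES, pH 7.4). This served as a pre-check before transport studies. Monolayer integrity was checked by TEER before and after the experiments.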
row,SMILES,Activity
1,CCCNP(=O)(CCl)OC[C@H]1O[C@@H](n2cc(C)c(=O)[nH]c2=O)C[C@@H]1N=[N+]=[N-] (some centres not stated),Non-toxic
2,Cc1cn([C@H]2C[C@H](N=[N+]=[N-])[C@@H](COP(=O)(CCl)NC(C)C)O2)c(=O)[nH]c1=O (some centres not stated),Non-toxic

# Test system: not listed separately
# Experiment: Apparent permeability from apical to basolateral side of the human Caco2 cells at 100 uM after 30 mins by HPLC method
# Assay type: ADME, cell-based
# Conditions: Caco-2
# In short: (§2)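 Caco-2 monolayers grown on polycarbonate membranes (0.4 µm pores) and used 21 days post-seeding; only monolayers with TEER above 800 Ω·cm² were used. Cells washed and pre-incubated 30 min at 37 °C. Compound at 100 µM in HBSS with 10 mM HEPES, pH 7.4, added to the donor side; shaken at 37 °C. Acceptor sampled every 15 min and analysed by HPLC. Papp reported as mean ± SD, n = 3.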
row,SMILES,"Papp A→B at 0.5 h, 100 µM"
1,CCCNP(=O)(CCl)OC[C@H]1O[C@@H](n2cc(C)c(=O)[nH]c2=O)C[C@@H]1N=[N+]=[N-] (some centres not stated),3.22 ×10⁻⁶ cm/s
2,Cc1cn([C@H]2C[C@H](N=[N+]=[N-])[C@@H](COP(=O)(CCl)NC(C)C)O2)c(=O)[nH]c1=O (some centres not stated),3.36 ×10⁻⁶ cm/s
3,Cc1cn([C@H]2C[C@H](N=[N+]=[N-])[C@@H](CO)O2)c(=O)[nH]c1=O [ZIDOVUDINE],2.85 ×10⁻⁶ cm/s

# Test system: not listed separately
# Experiment: Apparent permeability from basolateral to apical side of the human Caco2 cells at 100 uM after 30 mins by HPLC method
# Assay type: ADME, cell-based
# Conditions: Caco-2
# In short: as §2
row,SMILES,"Papp B→A at 0.5 h, 100 µM"
1,CCCNP(=O)(CCl)OC[C@H]1O[C@@H](n2cc(C)c(=O)[nH]c2=O)C[C@@H]1N=[N+]=[N-] (some centres not stated),16.1 ×10⁻⁶ cm/s
2,Cc1cn([C@H]2C[C@H](N=[N+]=[N-])[C@@H](COP(=O)(CCl)NC(C)C)O2)c(=O)[nH]c1=O (some centres not stated),18 ×10⁻⁶ cm/s

# Test system: not listed separately
# Experiment: Oral bioavailability in human
# Assay type: ADME, organism-based
# Conditions: in vivo
row,SMILES,bioavailability
1,Cc1cn([C@H]2C[C@H](N=[N+]=[N-])[C@@H](CO)O2)c(=O)[nH]c1=O [ZIDOVUDINE],63%
